The text below walks through data of article PMC3600088 (Journal of medicinal chemistry, 2013).

The target of data set [1] is T1, CMG2 (Homo sapiens, UniProt P58335, C175A/R40C).
T1 sequence (P58335 40-217 R40C/C175A): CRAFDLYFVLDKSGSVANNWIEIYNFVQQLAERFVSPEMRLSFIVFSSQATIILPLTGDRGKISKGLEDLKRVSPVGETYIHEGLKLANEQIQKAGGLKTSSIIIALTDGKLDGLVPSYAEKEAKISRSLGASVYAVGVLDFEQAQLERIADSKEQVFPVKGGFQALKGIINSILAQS
Briefly: CMG2-Protective antigen. It is filed as binding. As to conditions: for inhibitory activity in CMG2 FRET assay: concentrations up to 300 μM.

The test system of data set [2] is bFGF-driven angiogenesis. Briefly: Mouse corneal micropocket assay. Type of data set: in vivo, C57BL/6J mice. As to conditions: mice. In a few lines:
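Pellets with 80 ng bFGF were implanted in C57BL/6J corneas, five mice per group. Test compound was given daily by oral gavage at 20 mg/kg in 5% ethanol, or IP at 10 mg/kg/day in 2.5% DMSO, 5% Cremophor EL, 5% Tween-80, 7.5% N-methyl-2-pyrrolidone, 0.9% NaCl. Controls received vehicle. Dosing began at implantation, and vascular area was measured by slit lamp on postoperative day 5 (~10 eyes/group, t-test).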

Data set [3] relates to angiogenesis. As to conditions: cited from earlier work.
The subject of data set [4] is HMVEC-d cells. Briefly: Endothelial cell proliferation assay. It is filed as cell-based, human. As to conditions: at doses that inhibited migration, 24 and 72 hours.
The conditions of data set [5]: cited from earlier work.
The conditions of data set [6]: IP and orally at doses up to 30 mg/kg/day; cited from earlier work.
Data set [7] deals with human dermal microvascular endothelial cells (HMVEC-d). Kind of data set: Endothelial cell migration assay. Type of data set: cell-based. The settings on record: ex vivo endothelial cell migration assay. The essentials: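 HMVEC-d kept in EGM-2 and used before passage 7, resuspended in EBM with 0.1% BSA. 20,000 cells were placed on fibronectin-coated 8.0 μm-pore polycarbonate transwell inserts over full-serum (5%) medium with or without test compound, and left to migrate 4 h. Top-side cells were removed, membranes fixed and Diff-Quick stained, and 4 10X fields counted. Counts were normalized to no-treatment control, with IC50 from a binding-isotherm fit. Two experiments, n=3 each.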

In data set [8] the test system is Caco-2 monolayers. As to conditions: cited from earlier work.
For data set [9], the target named is H+, K+, ATPase. As to conditions: cited from earlier work.
Data set [10] has as its system DNA polymerases. As to conditions: certain DNA polymerases; cited from earlier work.
For data set [11] the following is noted: cited from earlier work. This is another data set of the same source.
For data set [12], the system named is angiogenesis. As to conditions: therapeutic concentrations; cited from earlier work.

Usually IC50 stands for the concentration that gives 50% inhibition.

Entries after “also recorded” stand apart in the source; their conditions may differ. Read-outs that look alike come from different tables or passages of the source.

With `COC(=O)c1cc(O)c(O)c(O)c1` [Methyl Gallate], in [1], the “inhibitory activity in CMG2 FRET assay” value is “None of these compounds exhibited any inhibitory activity”.
Consider `O=C(OC[C@H]1O[C@@H](OC(=O)c2cc(O)c(O)c(O)c2)[C@H](OC(=O)c2cc(O)c(O)c(O)c2)[C@@H](OC(=O)c2cc(O)c(O)c(O)c2)[C@@H]1OC(=O)c1cc(O)c(O)c(O)c1)c1cc(O)c(O)c(O)c1` [PGG, 1,2,3,4,6-penta-O-galloyl-β-D-glucopyranose], for which the “inhibition of bFGF-driven angiogenesis” value in data set [2] (10 mg/kg IP, 80 ng bFGF pellet) is given as “significantly inhibited”. Moreover, the “inhibition of bFGF-driven angiogenesis (vessel area)” value in data set [2] (20 mg/kg/day by oral gavage, 80 ng bFGF pellet, day 5) is “significantly inhibited; also recorded: statistically significant”. In addition, the “signs of toxicity (weight loss, hunched posture, behavioral abnormalities)” value in data set [2] (10 mg/kg IP or 20 mg/kg/day oral) is reported as “no obvious signs of toxicity”. Moreover, the “activity of HPLC fractions in the FRET assay” value in [1] (fractions of the "tannic acid" sample) is recorded as “active”. Also, the “IC50 (in words)” value in data set [1] (in vitro FRET binding assay), in data set [9] and in data set [10] was “submicromolar” throughout. In addition, in [3], the “dose at which antiangiogenic activity has been evoked” value was 4 mg/kg. For the same compound, the “cytotoxic or cytostatic effects” value in data set [4] is on record as “no cytotoxic or cytostatic effects”. Moreover, the plasma concentrations result was “single-digit micromolar” in data set [5] (intraperitoneal administration) and “submicromolar” in [5] (oral administration). Besides, the circulating concentrations in data set [5] (oral dose of 80 mg/kg, experimental animals) is less than 1 µM. Further, the ill effects result in data set [6] was “without ill effects”. In addition, the “IC50 of endothelial cell migration (in words)” value in data set [7] is listed as “submicromolar”. In [8], the nature of transport entry was “saturable”.
As for `CCCOC(=O)c1cc(O)c(O)c(O)c1` [Propyl Gallate], the “inhibitory activity in CMG2 FRET assay” value in [1] was “None of these compounds exhibited any inhibitory activity”.
Take `O=C(OC[C@H]1O[C@@H](OC(=O)c2cc(O)c(O)c(OC(=O)c3cc(O)c(O)c(O)c3)c2)[C@H](OC(=O)c2cc(O)c(O)c(OC(=O)c3cc(O)c(O)c(O)c3)c2)[C@@H](OC(=O)c2cc(O)c(O)c(OC(=O)c3cc(O)c(O)c(O)c3)c2)[C@@H]1OC(=O)c1cc(O)c(O)c(OC(=O)c2cc(O)c(O)c(O)c2)c1)c1cc(O)c(O)c(OC(=O)c2cc(O)c(O)c(O)c2)c1` [Tannic acid]: the “toxicity upon administration in mice” value in [11] is given as “toxic effects”.
With `COc1ccc2[nH]c([S+]([O-])Cc3ncc(C)c(OC)c3C)nc2c1` (centres unmarked) [omeprazole], the inhibition of angiogenesis entry in data set [12] is recorded as “fails to inhibit angiogenesis”.
In turn, Protocatechillic acid displayed a concentration for half-maximal inhibition (IC50) in data set [1] of more than 300 µM.
